Experimental data from different studies.
Compare with care: the assays were run in different laboratories.

| SMILES | system | setting | Papp |
| --- | --- | --- | --- |
| O=c1[nH]c2cc(-c3ccc(F)cc3)sc2c(=O)n1O | PAMPA | 10 µM, 5 h | 0.6 ×10⁻⁶ cm/s |
| c1ccc(-c2cccc(Nc3nccc(NC4CCCCC4)n3)c2)nc1 | PAMPA | 50 nM, 30 min | 1530 ×10⁻⁶ cm/s |
| O=c1[nH]c2cc(-c3ccc(Cl)cc3)sc2c(=O)n1O | PAMPA | 10 µM, 5 h | 1 ×10⁻⁶ cm/s |
| c1ccc(CN2CCN(c3nc(-c4ccccn4)nc4ccccc34)CC2)cc1 | PAMPA | 10 µM, 3 h, pH 7.4 | 32.8 ×10⁻⁶ cm/s |
| Cc1sc2[nH]c(=O)n(O)c(=O)c2c1C | PAMPA | 10 µM, 5 h | 1 ×10⁻⁶ cm/s |
| CCn1ccc2nc(-c3ccccn3)nc(N3CCC(c4ccccn4)C3)c21 (stereo not shown) | PAMPA | 10 µM, 3 h, pH 7.4 | 21 ×10⁻⁶ cm/s |
| O=c1[nH]c2sccc2c(=O)n1O | PAMPA | 10 µM, 5 h | 0.08 ×10⁻⁶ cm/s |
| CC(C)NCC(O)COc1cccc2ccccc12 (stereo not shown) | PAMPA-BBB | 0.5 µM, 4 h, pH 7.4 | 4.82 ×10⁻⁶ cm/s |
| CCCCNc1ccnc(Nc2cccc(-c3cccnc3)c2)n1 | PAMPA | 50 nM, 30 min | 1720 ×10⁻⁶ cm/s |
| N=c1c2c(-c3ccccc3)cn(Cc3ccccc3)c2ncn1Cc1ccco1 | PAMPA | 50 µM, 30 min | 1740 ×10⁻⁶ cm/s |
| O=C(O)c1ccc2c(c1)nc(Nc1cccc(Cl)c1)c1ccncc12 | PAMPA | 5 h, pH 7.4 | 0.728 ×10⁻⁶ cm/s |
| CC(C)(C)Nc1ccnc(Nc2cccc(-c3cccnc3)c2)n1 | PAMPA | 50 nM, 30 min | 1990 ×10⁻⁶ cm/s |
| O=c1[nH]c2sc3c(c2c(=O)n1O)CCNC3 | PAMPA | 10 µM, 5 h | 0.07 ×10⁻⁶ cm/s |
| c1ccc(-c2nc(N3CCOCC3)c3ccccc3n2)nc1 | PAMPA | 10 µM, 3 h, pH 7.4 | 19.4 ×10⁻⁶ cm/s |
| N=c1c2c(-c3ccccc3)cn(Cc3ccccc3)c2ncn1CCO | PAMPA | 50 µM, 30 min | 1270 ×10⁻⁶ cm/s |
| Cc1cc(C)c2cc(C(=O)NC3CCCCCCC3)[nH]c2c1 | PAMPA | 16 h | 0.18 ×10⁻⁶ cm/s |
| COc1ccc(Cn2c(-c3ccccc3)c(-c3ccccc3)c3c(=N)n(CC4CCOCC4)cnc32)cc1 | PAMPA | 50 µM, 30 min | 1270 ×10⁻⁶ cm/s |
| Cc1noc(C)c1-c1ccc2nc(-c3cnn(CC(C)(C)O)c3)nc(N3CCOC[C@@H]3c3ccccc3)c2c1 | PAMPA |  | 1180 ×10⁻⁶ cm/s |
| Cc1csc2[nH]c(=O)n(O)c(=O)c12 | PAMPA | 10 µM, 5 h | 0.2 ×10⁻⁶ cm/s |
| N=c1c2c(-c3ccccc3)c(-c3ccccc3)n(Cc3ccc(OC(F)(F)F)cc3)c2ncn1[C@H]1CC[C@@H](O)CC1 | PAMPA | 50 µM, 30 min | 1250 ×10⁻⁶ cm/s |
| CC[C@@H](C)[C@@H]1NC(=O)[C@@H](Cc2ccccc2)OC(=O)CN(C)C(=O)[C@H]([C@H](C)CC)NC(=O)[C@@H](Cc2ccccc2)OC(=O)CN(C)C1=O | PAMPA |  | 28 ×10⁻⁶ cm/s |
| c1cncc(-c2cccc(Nc3nccc(NC4CCOCC4)n3)c2)c1 | PAMPA | 50 nM, 30 min | 1840 ×10⁻⁶ cm/s |

| SMILES | system | setting | Papp |
| --- | --- | --- | --- |
| c1ccc(-c2nc(N3CCC(c4ccccn4)C3)c3ccccc3n2)cc1 (stereo not shown) | PAMPA | 10 µM, 3 h, pH 7.4 | 42.4 ×10⁻⁶ cm/s |
| O=C(CCCN1CCC(O)(c2ccc(Cl)cc2)CC1)c1ccc(F)cc1 | PAMPA-BBB | 50 µM, 16 h, pH 7.4 | 21.4 ×10⁻⁶ cm/s |
| CC(=O)CC(c1ccccc1)c1c(O)c2ccccc2oc1=O (stereo not shown) | PAMPA | 10 µM, 24 h, pH 7.4 | 1.5 ×10⁻⁶ cm/s |
| COc1cc(CN2CCc3c(cc(Cn4ccnc4C)cc3-c3cn(C)nc3C(F)(F)F)C2=O)cc(OC)c1 | PAMPA | 100 µM, 5 h, pH 7.4 | 5.3 ×10⁻⁶ cm/s |
| Cn1nccc1-c1nc(N2CCC(c3ccccn3)C2)c2ccccc2n1 (stereo not shown) | PAMPA | 10 µM, 3 h, pH 7.4 | 49.3 ×10⁻⁶ cm/s |
| CNc1ccnc(Nc2cccc(-c3cccnc3)c2)n1 | PAMPA | 50 nM, 30 min | 2250 ×10⁻⁶ cm/s |
| COc1ccc(Nc2nc(-c3ccccn3)nc3ccccc23)cc1 | PAMPA | 10 µM, 3 h, pH 7.4 | 36.3 ×10⁻⁶ cm/s |
| O=C(O)c1ccc2c(c1)nc(NCc1ccccc1)c1ncccc12 | PAMPA | 5 h, pH 7.4 | 6.53 ×10⁻⁶ cm/s |
| O=c1[nH]c2scc(-c3ccccc3)c2c(=O)n1O | PAMPA | 10 µM, 5 h | 0.4 ×10⁻⁶ cm/s |
| Fc1cccc(F)c1-c1nc(N2CCC(c3ccccn3)C2)c2ccccc2n1 (stereo not shown) | PAMPA | 10 µM, 3 h, pH 7.4 | 35.5 ×10⁻⁶ cm/s |
| N=c1c2c(-c3ccccc3)c(-c3ccccc3)n(Cc3ccc(S(N)(=O)=O)cc3)c2ncn1C1CCOCC1 | PAMPA | 50 µM, 30 min | 1 ×10⁻⁶ cm/s |
| Cn1c(=O)c2c(ncn2C)n(C)c1=O | PAMPA | 200 µM, 5 h | 6.85 ×10⁻⁶ cm/s |
| CN1CC(=O)O[C@H](Cc2ccccc2)C(=O)NCC(=O)N(C)CC(=O)O[C@H](Cc2ccccc2)C(=O)NCC1=O | PAMPA |  | 15 ×10⁻⁶ cm/s |
| c1ccc(-c2nc(NCc3ccco3)c3ccccc3n2)nc1 | PAMPA | 10 µM, 3 h, pH 7.4 | 22.8 ×10⁻⁶ cm/s |
| C[C@@H](NC(=O)[C@@H](CC(=O)N1CCC(N2CCCCC2)CC1)N1C(=O)[C@@H](N2C(=O)OC[C@@H]2c2ccccc2)[C@H]1/C=C/c1cccc(I)c1)c1ccccc1 | PAMPA-BBB | 25 µg/mL, 18 h, pH 7.4 | 2 to 4 ×10⁻⁶ cm/s |
| CC(C)Nc1ccnc(Nc2cccc(-n3ccnc3)c2)n1 | PAMPA | 50 nM, 30 min | 2070 ×10⁻⁶ cm/s |
| Cc1nc2n(c(=O)c1CCN1CCC(c3noc4cc(F)ccc34)CC1)CCCC2 | PAMPA-BBB | 50 µM, 16 h, pH 7.4 | 15.5 ×10⁻⁶ cm/s |
| COC(=O)[C@H](C)Nc1ccnc(Nc2cccc(-c3cccnc3)c2)n1 | PAMPA | 50 nM, 30 min | 1910 ×10⁻⁶ cm/s |
| N=c1c2c(-c3ccccc3)c(-c3ccccc3)n(Cc3ccccc3)c2ncn1[C@H]1CC[C@H](O)CC1 | PAMPA | 50 µM, 30 min | > 1000 ×10⁻⁶ cm/s |
| COc1ccc(C(CO)Nc2ncnc3sc(-c4ccccc4)cc23)cc1 (stereo not shown) | PAMPA |  | 240 ×10⁻⁶ cm/s |
| CC(C)Nc1ccnc(Nc2cccc(C(C)(C)C)c2)n1 | PAMPA | 50 nM, 30 min | 1600 ×10⁻⁶ cm/s |
